# Most compounds without a hit are left out; they make up all but 4.2% or so of the library.
# KCNQ1 act = human KCNQ1 channel potentiation or activation; P51787; CHO-K1 KCNQ1, thallium flux FluxOR fluorescence; hits give high values; B-score at 10 µM; actives 0.35% (n = 310,000);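 active = fluorescence ratio B-score, a plate-corrected score, at least three library SD, with initial intensity B-score within 5 SD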
#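 Assay system: stable KCNQ1 CHO-K1 line; medium: assay buffer, equal DMSO in all wells; timing: 90 min dye loading and 20 min compound exposure, both at room temperature; technique: kinetic FluxOR thallium fluorescence, 10-s 1-Hz baseline, 110-s post-stimulus read; read-out basis: B score of baseline-normalized fluorescence ratio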
# hERG protect = hERG (human) protection from proarrhythmic block | actives 0.51% (n = 310,000) | AID 1511 | CHO-hERG, FluxOR thallium flux, dofetilide IC70 present | activation (rescue from dofetilide block), less the hit threshold, % at 10 µM;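 active = activation above the mean of controls blocked by dofetilide plus 5 SD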;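 also: thallium influx through hERG after potassium depolarization seen as dye fluorescence rise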
# AI-2 QS mod = modulators of Vibrio harveyi AI-2 quorum sensing system; actives 0.4% (n = 300,000); activity change, % at 7.5 µM; AID 2094; Vibrio harveyi JMH597 AI-2 luminescence/OD600 ratio, 9 h; hits give low values; strain lacks LuxN and CqsS sensors; 0 = neutral-control median; in the data active = activity change below about -75%, passing the limit was not always enough;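 also: luminescence divided by OD600 gain over 9 h not by final OD600 alone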
# Cl transport mod = modulates chloride dependent transport by human KCC2. Q9H2X9. KCC2 cells, thallium flux FluoZin-2 fluorescence. B-score of Tl+ flux slope (higher = more flux/activation; lower = inhibition) at 10 µM. actives 2.2% (n = 190,000). AID 1456;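 active = thallium flux slope and its plate-corrected score both differing from the plate sample mean at a set confidence after two filtering rounds, in either direction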;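 also: slope of fluorescence scaled to starting intensity during 10 to 20 s after thallium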
# Target sequence (Q9H2X9 whole entry, looked up): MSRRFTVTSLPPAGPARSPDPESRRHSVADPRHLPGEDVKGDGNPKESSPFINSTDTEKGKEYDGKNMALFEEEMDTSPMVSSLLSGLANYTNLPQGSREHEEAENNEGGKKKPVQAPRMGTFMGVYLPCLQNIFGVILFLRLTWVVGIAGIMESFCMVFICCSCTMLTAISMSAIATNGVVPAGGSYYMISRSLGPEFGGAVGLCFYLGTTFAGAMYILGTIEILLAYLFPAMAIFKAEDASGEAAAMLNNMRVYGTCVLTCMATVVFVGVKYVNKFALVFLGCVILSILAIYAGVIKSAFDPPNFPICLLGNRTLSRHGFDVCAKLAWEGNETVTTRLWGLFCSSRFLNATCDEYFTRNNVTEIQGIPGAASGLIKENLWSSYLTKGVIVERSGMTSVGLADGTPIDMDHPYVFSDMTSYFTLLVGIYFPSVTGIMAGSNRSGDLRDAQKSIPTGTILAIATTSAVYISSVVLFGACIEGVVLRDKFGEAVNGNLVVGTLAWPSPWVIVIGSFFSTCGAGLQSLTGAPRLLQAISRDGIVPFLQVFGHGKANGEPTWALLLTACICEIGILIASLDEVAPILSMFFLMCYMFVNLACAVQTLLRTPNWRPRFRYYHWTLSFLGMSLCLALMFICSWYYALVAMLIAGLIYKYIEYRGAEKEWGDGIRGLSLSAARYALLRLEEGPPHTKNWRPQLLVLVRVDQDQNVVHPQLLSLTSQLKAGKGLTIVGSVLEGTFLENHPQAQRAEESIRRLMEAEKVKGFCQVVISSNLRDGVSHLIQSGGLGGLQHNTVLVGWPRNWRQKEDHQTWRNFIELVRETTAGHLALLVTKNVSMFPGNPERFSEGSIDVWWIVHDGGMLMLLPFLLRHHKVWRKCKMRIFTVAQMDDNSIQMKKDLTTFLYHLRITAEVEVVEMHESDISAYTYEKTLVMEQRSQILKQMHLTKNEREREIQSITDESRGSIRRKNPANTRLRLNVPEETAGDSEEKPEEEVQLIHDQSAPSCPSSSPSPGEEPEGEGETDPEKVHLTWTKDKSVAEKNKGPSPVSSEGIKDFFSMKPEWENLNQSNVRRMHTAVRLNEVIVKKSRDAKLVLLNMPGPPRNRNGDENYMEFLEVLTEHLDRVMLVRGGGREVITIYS
# Mot1-301 SUMO = SUMOylation pathway inhibition by Mot1-301 growth rescue; S. cerevisiae Mot1-301 growth rescue, ATP luminescence, 38.5C; percent above DMSO median, 100 means doubled; growth rescue, % at 18.8 µM; actives 1% (n = 320,000);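 active = every valid replicate shows activation above 250% relative to neutral control wells; inactive = the rest, any valid replicate at or below 250%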;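 also: OY570 slx delta 5 strain wells were the positive control but not used for scaling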
# KCNQ1 block = inhibitors of human KCNQ1 potassium channel; P51787; CHO-K1 KCNQ1, FluxOR thallium flux fluorescence; hits give high values; B-score at 10 µM; actives 1.3% (n = 310,000);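 active = compounds whose thallium flux B-score, printed positive for inhibition, exceeds three library SD while starting fluorescence stays within three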;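 also: channel opened by potassium depolarization with thallium stimulus after 20 min compound exposure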
# KCNQ1 block val = reconfirmed blocker of the human KCNQ1 potassium channel. actives 93% (n = 1,600). shares compounds with KCNQ1 block. inhibition, % at 10 µM. KCNQ1 cell line, FluxOR thallium flux fluorescence;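 active = primary screen active, with duplicate mean exceeding buffer control mean plus 3 SD of buffer wells, cut at about 28% in these data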;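 also: 0% = buffer control ratio and 100% = XE991 inhibitor control ratio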
# CHO KCNQ1 ctr = activity in parental CHO cells lacking KCNQ1 | shares compounds with KCNQ1 block | parental CHO-K1, FluxOR thallium flux fluorescence ratio; hits give low values; zero means no signal rise above baseline | fluorescence ratio (Tl flux) at 10 µM | actives 21% (n = 1,600);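 active = mean of duplicate thallium-flux fluorescence ratios in parental host cells more than 5 SD below the buffer control mean, cut at about 0.38 in these data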;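 also: ratio is peak minus minimum fluorescence divided by baseline fluorescence; actives read low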
# KCNQ1 APC inh = blocks human KCNQ1 current in automated patch clamp; shares compounds with KCNQ1 block; KCNQ1-CHO cells; calls only at 10 µM; actives 20% (n = 490); AID 624120;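 active = KCNQ1 current drop exceeding 3 SD of negative control wells, seen in both duplicate runs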;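 also: steady state current during a 2 s step from -80 to +40 mV; negative values mean current inhibition and positive values mean potentiation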
# KCNQ2 inh = KCNQ1 inhibitor that also blocks rat KCNQ2 channel | inhibition, % at 10 µM | KCNQ2 cells, FluxOR thallium flux fluorescence | shares compounds with KCNQ1 block | actives 71% (n = 1,600) | AID 651746;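 active = mean percent inhibition of the KCNQ2 thallium signal more than 5 SD above the buffer-only control wells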;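 also: KCNQ2 expressed in CHO cells; 0% = buffer control wells and 100% = XE-991 inhibitor control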
# KCNQ1 KCNE1 spec = selectivity of KCNQ1 inhibitors: inhibition of human KCNQ1/KCNE1 channel | AID 652147 | KCNQ1/KCNE1 cells, FluxOR thallium flux fluorescence | inhibition, % at 10 µM | actives 77% (n = 1,600) | shares compounds with KCNQ1 block;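 active = mean percent inhibition of duplicate wells above the buffer-only control mean plus 3 SD of those controls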;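 also: 0% = buffer only wells and 100% = XE-991 inhibitor control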
# * marks the source's active call; other numbers are inactive results; i = inactive; . = no result shown; + = active, no number.
SMILES,KCNQ1 act,hERG protect,AI-2 QS mod,Cl transport mod,Mot1-301 SUMO,KCNQ1 block,KCNQ1 block val,CHO KCNQ1 ctr,KCNQ2 inh,KCNQ1 KCNE1 spec,others
Cc1cc(S(=O)(=O)NCCC2=CCCCC2)ccc1Br,i,-11.0,32.0,.,8.1,7*,0.0,0.449,68.0%*,82.5%*,
O=S(=O)(NCCC1=CCCCC1)c1ccc(OC(F)(F)F)cc1,i,-6.3,-0.1,.,-14.6,6*,56.0*,0.433,68.3%*,58.5%*,
COCCn1c(SCC(=O)NC2CCCCC2)nnc1-c1ccncc1,i,-4.2,2.9,.,-13.9,i,.,.,.,.,
COc1ccc(OC)c(NC(=O)Nc2c(O)ccc3ccccc23)c1,i,-8.7,8.1,.,-10.1,12*,0.0,0.619,i,48.0%*,
CC1CCCC(NC(=S)Nc2cccc(S(=O)(=O)N(C)C)c2)C1C (stereo not given),i,-13.6,5.2,0.00969,92.7,8*,35.0*,0.512,i,i,
CC(NC(=O)Nc1nnc(C(F)(F)F)s1)(C(F)(F)F)C(F)(F)F,i,-45.2,-8.8,.,.,7*,0.0,0.529,i,i,
CC1Cc2ccccc2N1C(=O)CNc1ccccc1N1CCCCC1 (stereo not given),i,-14.5,9.9,0.66,16.6,7*,81.0*,0.454,100.7%*,86.0%*,
O=C(NC1CCCCC1)C(c1ccco1)N(Cc1ccco1)C(=O)c1ccco1 (stereo not given),i,-7.1,19.2,-0.133,-6.3,7*,96.0*,0.41,70.3%*,112.5%*,KCNQ1 APC inh=+
CCOC(=O)C1=C(CSc2nc(-c3ccccc3)ccc2C#N)OC(N)=C(C#N)C1c1ccc(OC)cc1 (stereo not given),i,-5.1,17.8,-0.397,-24.0,6*,79.5*,0.412,i,i,
Cn1c(=O)c2sccc2n2c(CCCC(=O)NCc3ccco3)nnc12,i,-9.8,33.4,.,5.8,i,.,.,.,.,
COC(=O)c1c(C(=O)OC)c2ccncn2c1Cl,i,-4.3,8.7,.,10.5,i,.,.,.,.,
CC1(C)CC2CC(C)(CN2S(=O)(=O)c2cccc(C(=O)O)c2)C1 (stereo not given),.,.,.,.,14.0,.,.,.,.,.,
COc1ccc(-c2cc(-c3nnc(-c4ccncc4)o3)c3ccccc3n2)cc1,i,-3.4,0.2,0.763,-14.0,i,.,.,.,.,
N#Cc1ccccc1Cn1c(=O)n(C2CCCC2)c(=O)c2ccccc21,i,-8.8,34.1,-1,27.9,i,.,.,.,.,
CCn1c(C)[n+](CC(O)COCC2CC=CCC2)c2ccccc21 (stereo not given),i,-6.0,32.3,0.823,12.4,i,.,.,.,.,
COc1ccc(S(=O)(=O)n2nc(-n3c(C)ccc3C)c3c(F)cccc32)cc1OC,i,-9.0,13.8,-0.414,32.0,9*,124.5*,0.403,106.7%*,138.0%*,KCNQ1 APC inh=i
CCOC(=O)c1cnn(-c2cc(C)cc(C)c2)c1N,i,-11.2,10.5,-0.518,5.3,i,.,.,.,.,
Cc1cc2cc3c(cc2nc1SCC(=O)N1c2ccccc2CC1C)OCO3 (stereo not given),i,-3.8,5.1,0.842,11.6,6*,100.0*,0.35*,77.7%*,89.5%*,
Cc1cccc(N(CC(=O)NC2CC3CCC2C3)S(=O)(=O)c2ccccc2)c1 (stereo not given),i,-7.3,35.3,.,6.2,6*,49.5*,0.427,79.3%*,61.0%*,
N#Cc1cc2c(nc1SCC1COc3ccccc3O1)CCC2 (stereo not given),i,-5.3,11.1,-1.11,-7.8,8*,105.5*,0.395,98.7%*,124.0%*,
O=c1[nH][nH]c(=O)c2cc([N+](=O)[O-])ccc12,.,.,.,.,-13.2,.,.,.,.,.,
CC(C)Cn1c(N)c(C(=O)COC(=O)CCc2nc3ccccc3s2)c(=O)n(C)c1=O,i,-20.1,9.6,-2.24,-3.5,8*,132.5*,0.437,84.0%*,96.5%*,KCNQ1 APC inh=i
c1cncc(-c2nc(NCC3CCCO3)c3ccccc3n2)c1 (stereo not given),i,-6.0,17.9,.,4.7,i,.,.,.,.,
CCc1c(C2(O)CCCCC2)[nH]c2c(C(=O)OC)cc(Cl)cc12,i,-6.6,17.7,.,-1.0,6*,125.5*,0.377*,119.7%*,123.0%*,
O=C(CN1C2=NCCN2c2ccccc21)C12CC3CC(CC(C3)C1)C2,i,-8.9,20.5,0.568,-16.8,11*,70.5*,0.432,73.7%*,39.5%*,
SMILES,KCNQ1 act,hERG protect,AI-2 QS mod,Cl transport mod,Mot1-301 SUMO,KCNQ1 block,KCNQ1 block val,CHO KCNQ1 ctr,KCNQ2 inh,KCNQ1 KCNE1 spec,others
CC(=O)N1CCC[C@H]1C(=O)O,i,-11.8,23.9,-0.345,4.6,i,.,.,.,.,
O=S(=O)(Nc1ccc(-n2cccc2)cc1)c1ccc(Cl)c(Cl)c1,i,-12.5,32.9,-1.32,101.5,10*,105.5*,0.422,117.3%*,162.5%*,KCNQ1 APC inh=i
COc1ccc(/C=N/NC(=O)C(=O)N2CCCCCC2)cc1O,i,-4.7,20.7,.,6.7,i,.,.,.,.,
O=[N+]([O-])c1c(Nc2cccc(O)c2)cc(Cl)c2nonc12,i,-32.7,-219.3*,.,129.8,24*,165.5*,0.286*,129.0%*,+,
CCOC(=O)N1CCN(S(=O)(=O)c2c(C(=O)N3CCCCC3)c(C)n(C)c2C)CC1,i,-4.8,8.6,.,244.4,i,.,.,.,.,
COc1ccc2nc3c(cc2c1)c(NC(=O)c1cccs1)nn3CC(C)C,i,-14.4,-6.2,-0.871,-12.8,6*,143.5*,0.287*,126.7%*,+,

# Bioassay records deposited in PubChem by several laboratories.
